The values below come from the RNAGym collection of RNA variant scans (doi:10.1126/science.aae0568).

Sequences and labels used below:
B1: tRNA (parent)
chain: GUUCCGUUGGCGUAAUGGUAACGCGUCUCCCUCCUAAGGAGAAGACUGCGGGUUCGAGUCCCGUACGGAACG

This sample holds only a part of the variants without activity.

This data set covers variants of B1. Briefly: yeast fitness relative to wild type (ratio to wild type); higher = fitter; tRNA-Arg(CCU), competitive growth, 37 C, YPD. Summed up:
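Changes in genotype frequencies gave Darwinian fitness relative to wild type. Frequencies were read by 100-nucleotide paired-end sequencing of gene amplicons before and after pooled Saccharomyces cerevisiae strains, carrying tRNA-Arg(CCU) gene variants at the native locus, were competed in YPD at 37°C for 24 hours in six replicates. A genotype was kept only with ≥ 100 starting reads, and estimates < 0.5 were set to 0.5.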
With C24G C55U G67C, the yeast fitness was not above 0.5.
For the variant C24U C27U A40G G44A, the yeast fitness was not above 0.5.
For C24G U28C the value was 0.508; for C24G C31A, 0.526.
Take C24G C31U: the yeast fitness worked out at 0.571.
Regarding C24U U47A, the yeast fitness amounted to 0.683.
As for C24U G68C, the figure is 0.823.
For C24U G68U the value was 0.892; for C24G C31G C61G, 0.507.
For the variant G25A A43C G63C G67A, the yeast fitness was not above 0.5.
As to C24U A40C G52C G67A, the yeast fitness was not above 0.5.
As for C24G C46A, the yeast fitness worked out at 0.937.
In the case of C24G C46U, the yeast fitness came to 0.654.
For C24U A43C A70U the value was 0.59; for G25A A37C G68U, 0.702.
As for C24U U26C U28C G52C C60G, the figure is not above 0.5; as for C24G C30U A43U, 0.549; as for C24G C33G A36C A37C A42C A65U, not above 0.5.
Regarding G25A A45C C66U G67C, the yeast fitness turned out to be 0.608.
For C24U U32G A40U U53C U64G the value was not above 0.5; for G25A A45U, 0.803.
C24G C30U C31U C61U G67C: the yeast fitness was not above 0.5.
For C24G G39A the value was 0.643; for C24U U28C A40C A69C, not above 0.5; for C24U C31A U54C A57U, 0.547.
Turning to G25A A42C, the yeast fitness amounted to 0.868.
For C24U G25A C30U C46A the value was 0.829; for G25A A45G G52A U54A, not above 0.5; for C24G U28G C33U A42U G50A, not above 0.5.
As for C24U A45G C46G C55G A69C, the yeast fitness was not above 0.5.
Take C24G U53G: the yeast fitness is not above 0.5.
As for C24U U26C G63A A65G, the figure is not above 0.5; as for C24U C31G U32A, 0.504; as for C24U C34U A70G, 0.592.
On to C24U G51C G68A, for which the yeast fitness was not above 0.5.
For G25A A42U A65C G67U the value was not above 0.5.
For C24U G38A G51A G52C the value was 0.634.
For C24U A36C A45C C55U A70U the value was not above 0.5.
As for C24U A45C C49G A69C, the yeast fitness is not above 0.5.
As for C24U G58C, the figure is 0.89.
Regarding C24G G50A C55G, the yeast fitness is not above 0.5.
As for C24U C49A U64C, the figure is 1.04; as for C24G U32G A36G C60A A65U, not above 0.5; as for C24G G63A, 0.554.
As to C24U C62A A69G, the yeast fitness was found to be 0.502.
As for C24U C62A A69C, the figure is 0.524; as for C24U A57G C60U G68C, not above 0.5; as for G25A A40U U54C, 0.565.
For C24U C33U C34A the value was 0.555; for G25A A37U U54A, not above 0.5; for C24U U26A U28G G48A A57U, not above 0.5.
For G25A A45C U53C C55U G56C C61A C66U, the yeast fitness came to 0.564.
On to C24U G50A A65U, for which the yeast fitness was found to be 0.569.
On to C24U C34U U35G, for which the yeast fitness was not above 0.5.
In the case of C24G G25C C30G U32C G67C, the yeast fitness is not above 0.5.
For C24U C60A G63A the value was not above 0.5; for C24U U35A A42G A69U, not above 0.5.
As for C24G G44C G68U, the yeast fitness came out at 0.663.
For C24U C31U C49U A70C, the yeast fitness was determined as 0.643.
As for C24U C31G U54C C62G, the figure is not above 0.5; as for C24G G25C C30G U32C A70C, 0.533.
On to C24G C33U A37U C49G U64C, for which the yeast fitness was not above 0.5.
With C24U U32G G51A, the yeast fitness was not above 0.5.
As for C24U A40G, the figure is 0.72.
In the case of C24U A70G, the yeast fitness is 0.887.
For C24U G56A the value was 0.998; for C24U A37G A43G C49A, not above 0.5; for C24G U28C G50C, not above 0.5.
Regarding C24G G25C A45G C60A, the yeast fitness was found to be 0.617.
With C24U C62U, the yeast fitness worked out at 0.976.
For C24U U32G A40U the value was 0.513.
For C24U A42U G51C the value was not above 0.5; for C24U C27A C30G, not above 0.5.
For C24U C31A the value was 0.786; for C24G U35G C66U, not above 0.5.
Regarding C24U C33U C34G A40U, the yeast fitness is not above 0.5.
As for C24U G51C U53C, the figure is not above 0.5.
For C24U A37G A45U A69C the value was not above 0.5; for C24U A36G G58C C66G G68A, 0.569; for C24G U28G C33U A42U G50A A70U, not above 0.5.
In the case of C24U A36U C49G, the yeast fitness was 0.544.
For C24G U26A C33U, the yeast fitness was not above 0.5.
Turning to C24U C55G A57C, the yeast fitness was not above 0.5.
As for C24U C61G G63C, the figure is 0.537; as for C24G C31U C33G, not above 0.5; as for C24U A37U A40U, 0.568.
Take C24G C34G A69U: the yeast fitness is not above 0.5.
As for C24U C27G, the figure is 0.602; as for C24U C27U, 0.972.
As to C24G C30U G44C, the yeast fitness was not above 0.5.
For C24G G39C C60U A65U the value was not above 0.5; for C24U C31A C33A C34U C46A A69C, 0.546; for C24G C33G G51A U53A G56A G67C, 0.541.
For C24U G52C the value was 0.702.
As for C24U U53C C55U, the figure is not above 0.5; as for C24G G25C U35A G52A, not above 0.5.
For the variant C24G C46U A70U, the yeast fitness was determined as 0.642.
Regarding C24G C33U A37U G67A, the yeast fitness is not above 0.5.
For C24U G38C A40G the value was not above 0.5; for C24U G67U, 0.869.
As for C24U G67C, the yeast fitness was determined as 0.698.
C24G G41A G44A U53A C66U: the yeast fitness was not above 0.5.
For G25A A43C A70C the value was 0.824; for C24G G25C C66A, not above 0.5; for C24U U59A, 0.875.
Turning to C24G G38C A65C, the yeast fitness amounted to 0.513.
On to C24U A42G A43G, for which the yeast fitness was determined as 0.733.
As for C24U C27G G38C A57U C60A C62G, the figure is not above 0.5; as for C24G U28C C31G C66U, not above 0.5; as for C24U A37C G50C, 0.547.
For C24U G44A C49A U59A the value was 0.528; for C24G U35A G48C, not above 0.5; for C24G C31G A43U, 0.596.
Regarding C24U C34A, the yeast fitness was found to be 0.783.
For C24U C27U U53G C60A A70G the value was not above 0.5.
Consider C24U C60A C66G, for which the yeast fitness is 0.606.
For C24U C34U C61U the value was 0.545; for C24G U26C C31U, 0.747; for C24U A40U G68U A70C, not above 0.5.
Turning to C24U C30G A45C A70C, the yeast fitness was not above 0.5.
As for C24U G48A, the figure is 0.915.
As for C24U G48C, the figure is 0.955; as for C24U C34U A57U G67C, not above 0.5.
For C24U C49U G56C the value was 0.542; for C24G U26C, 0.688; for G25A A37U A40C, 0.68.
With C24G U59G A65U, the yeast fitness turned out to be 0.659.
As for C24G C30U C34A A45G G51A, the figure is not above 0.5; as for C24U C31G C55A A57U U59C C60U, not above 0.5.
Take C24U C34A G48C: the yeast fitness amounted to 0.693.
As for C24U C61A G67A, the figure is not above 0.5; as for C24G C34G U53A, 0.552.
For the variant C24U A36C G44C C62A, the yeast fitness turned out to be 0.752.
For C24G G39C A57G A65G the value was not above 0.5.
As for C24G C31G A36G A65U, the figure is not above 0.5; as for C24U C30A G50A, 0.587; as for C24U C29A U32A C46G A70C, not above 0.5.
As for G25A A37C C61U, the yeast fitness came out at 0.572.
As for C24U C49G A65U, the figure is not above 0.5; as for C24G C34G G44C, not above 0.5.
As for C24U A45G C49U, the yeast fitness stood at 0.931.
With C24G U28G C29G U35G U47A, the yeast fitness stood at 0.606.
As for C24G G25A C31G, the figure is 0.703; as for G25A A45U A57U, not above 0.5; as for C24U C55U U59A, 0.535.
As to C24U A42G G50A, the yeast fitness is not above 0.5.
With C24G C34U U35A A65U, the yeast fitness amounted to 0.578.
For the variant G25A A45U C62A, the yeast fitness was determined as 0.54.
As for C24U C27G G63A, the figure is 0.536.
For C24G G25A A45G C60A the value was not above 0.5.
For C24U C27U U47A A57G A70G the value was not above 0.5; for G25A A40C C55G C61A, not above 0.5; for C24G G25C A40C A42U U47A C61G C66G, 0.509.
Take C24U U26C A70U: the yeast fitness stood at 0.678.
For C24G U54G C55G C62U the value was not above 0.5; for C24G C31G G50A G68C, not above 0.5; for C24G U54C C55A A65U, not above 0.5.
With C24U U35C A70C, the yeast fitness was 0.671.
C24U C55G G63C: the yeast fitness worked out at 0.528.
With C24U C27U G39C, the yeast fitness was not above 0.5.
As for C24U C34G A40G, the figure is not above 0.5.
For C24G G58C C62U the value was not above 0.5; for C24U A45C G67A A70U, not above 0.5.
For C24U U47A U64C C66U, the yeast fitness was not above 0.5.
As for C24G U26A C46A G58C, the figure is not above 0.5.
As for C24U C29A, the figure is 0.656; as for C24U C29U, 0.859.
